The values that follow come from ChEMBL document CHEMBL1944636, “Inhibition of hepatitis C virus NS5B polymerase by S-trityl-L-cysteine derivatives” (Eur J Med Chem, 2012).

Active and inactive are the calls of the source. No cut-off for these calls is given here.

Series [1] deals with Hepatitis C virus. The series is described as follows: Inhibition of HCV genotype 1b recombinant N-His-tagged NS5B Cdelta21 polymerase expressed in Escherichia coli DH5alpha using [alpha-32P]UTP at 100 uM after 60 mins by liquid scintillation counting. Further details: species or system Hepatitis C virus subtype 1b. Particulars: for inhibition at 100 µM: DH5-alpha, 1 h. The procedure, abridged:
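Primer-dependent elongation with 100 ng NS5BCΔ21 in 20 mM Tris-HCl pH 7.0, 100 mM NaCl, 100 mM Na-glutamate, 1 mM MnCl₂, 0.25 μM polyrA/U₁₂, 20 μM UTP plus [α-³²P]UTP. Compound at 100 μM, 60 min at 30 °C. TCA/pyrophosphate stop, GF-B filter capture, scintillation counting. Percent of DMSO control, at least two independent measurements in duplicate.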

Series [2] in a line: Inhibition of HCV NS5B polymerase. On the set-up: species or system Hepacivirus hominis. The procedure, abridged:
(§1)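 NS5BCΔ21 (genotype 1b, N-His, from E. coli DH5α, Ni-NTA purified), 100 ng, elongates polyrA/U₁₂ with 20 μM UTP/[α-³²P]UTP and 1 mM MnCl₂ at pH 7.0, 60 min at 30 °C. Counted on filters by scintillation. IC50 from nonlinear fits of 8–12 concentrations in duplicate, two independent experiments.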

The subject of series [3] is Hepatitis C virus. Description: Inhibition of HCV genotype 1b recombinant N-His-tagged NS5B Cdelta21 polymerase expressed in Escherichia coli DH5alpha using [alpha-32P]UTP after 60 mins by liquid scintillation counting. Further details: species or system Hepatitis C virus subtype 1b. Particulars: DH5-alpha, 1 h. The procedure, abridged: as §1
In series [4] the test system is Hepatitis C virus. Description: Antiviral activity against HCV genotype 1b infected in human HuH7/Rep-Feo1b cells assessed as inhibition of viral replication at 100 uM after 42 hrs by luciferase reporter gene assay. Type of series: functional, Hepacivirus hominis. Particulars: Huh-7, 42 h. The procedure, abridged: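 Huh7/Rep-Feo1b replicon cells (DMEM, 10% FCS, 0.5 mg/mL G418, 37 °C, 5% CO2) seeded at 1 × 10⁴/well and exposed to 100 μM compound or DMSO for 42 h, 1.0% DMSO final. Replication was read as firefly luciferase signal relative to DMSO controls. Mean of three independent experiments in duplicate.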
For orientation: Reporter assays use an easily measured gene product as a stand-in for the process of interest.

Series [5] deals with Hepatitis C virus. The series is described as follows: Inhibition of HCV genotype 1b NS5B polymerase expressed in BHK cells at 100 uM after 42 hrs by luciferase reporter gene assay. On the set-up: species or system Hepatitis C virus subtype 1b. In a few lines:
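Intracellular NS5B RdRp activity was read in BHK-NS5B-FRLuc reporter cells, 1 × 10⁴/well, treated 42 h with 100 μM compound or 1% DMSO at 37 °C, 5% CO2. Dual-Glo luciferase read-out; inhibition is percent reduction of Renilla-to-firefly luminescence ratio against DMSO controls. Three independent experiments in duplicate.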

A short description of series [6]: Cytotoxicity against human HuH7 cells assessed as cell viability at 100 uM after 42 hrs by MTS assay. Particulars: read-out: Activity. Type of series: cell-based, Huh-7. In a few lines: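 Viability of Huh7/Rep-Feo1b replicon cells was measured by colorimetric MTS read-out after 42 h with 100 μM compound. Cells were seeded at 1 × 10⁴/well, DMSO was 1.0% final, and culture was at 37 °C, 5% CO2. Values relative to DMSO controls, three independent experiments in duplicate.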
On the technique in general: Formazan colour is commonly taken as a measure of viable cells.

The nature of series [7]: Cytotoxicity against hamster BHK cells assessed as cell viability at 100 uM after 42 hrs by luciferase reporter gene assay. Type of series: cell-based, Mesocricetus auratus. Particulars: read-out: Activity. In a few lines:
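BHK-NS5B-FRLuc reporter cells (DMEM, 10% FBS, 1 mg/mL G418, 10 μg/mL blasticidin) were plated at 1 × 10⁴/well with 100 μM compound or 1% DMSO for 42 h. Viability was taken as firefly luciferase level versus DMSO controls using Dual-Glo read-out. Three independent experiments in duplicate.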

By inhibition is commonly meant the relative decrease from the control value, in per cent. With `N[C@@H](CSC(c1ccccc1)(c1ccccc1)c1ccc(-c2ccccc2)cc1)C(=O)O`, the inhibition at 100 µM in series [1] is 22.4%.

`N[C@@H](CSC(c1ccccc1)(c1ccccc1)c1ccc2ccccc2c1)C(=O)O`: the inhibition at 100 µM in series [1] was 14.7%. Same read-out and setting: in the case of `CCc1ccc(C(SCCN)(c2ccccc2)c2ccccc2)cc1` it was 28.7%. The term pIC50 denotes the negative decadic logarithm of the IC50, by convention in mol/L. Turning to `N[C@@H](CSC1(c2ccc(Cl)cc2)c2ccccc2-c2ccccc21)C(=O)O`, the negative logarithm of the IC50 (pIC50) in series [2] was determined as 4.33. `CCc1ccc(C(SC[C@H](N)C(=O)O)(c2ccccc2)c2ccccc2)cc1`: the inhibition at 100 µM in series [1] came out at 36.8%. On to `NCCSC(c1ccccc1)(c1ccccc1)c1ccc2ccccc2c1`, for which, in series [1], the inhibition at 100 µM is 33.3%.

`N[C@@H](CSC(c1ccccc1)(c1ccccc1)c1cccs1)C(=O)O`: the inhibition at 100 µM in series [1] was determined as 23.4%.

Turning to `N[C@H](CSC(c1ccccc1)(c1ccccc1)c1ccccc1)C(=O)O`, the inhibition at 100 µM in series [1] is 17%. Same read-out and setting: in the case of `N[C@@H](CSC(c1ccccc1)(c1ccccc1)c1ccc(Cl)cc1)C(=O)O` it was 28.3%; in that of `N[C@@H](CSC(c1ccccc1)(c1ccccc1)c1ccc(C2CCCCC2)cc1)C(=O)O`, 20.5%. As for `CCCc1ccc(C(SCCN)(c2ccccc2)c2ccccc2)cc1`, the inhibition at 100 µM in series [1] came to 27.4%. Still for that read-out and setting: the result for `CCCCc1ccc(C(SC(C)(C)[C@H](N)C(=O)O)(c2ccccc2)c2ccccc2)cc1` reads 22%; that for `CCCCCc1ccc(C(SC[C@H](N)C(=O)O)(c2ccccc2)c2ccccc2)cc1`, 28.3%; that for `N[C@@H](CSC(c1ccccc1)(c1ccccc1)c1ccccc1)C(=O)O` [S-TRITYL-L-CYSTEINE], 12.6%.

As for `NCCSC(c1ccccc1)(c1ccccc1)c1ccc(I)cc1`, the inhibition at 100 µM in series [1] came out at 36.7%. On the same count and under the same terms, the result for `CCCc1ccc(C(SC[C@H](N)C(=O)O)(c2ccccc2)c2ccccc2)cc1` reads 36.9%.

As a reminder, the IC50 is the point on the concentration scale where inhibition reaches its midpoint. As for `CCCCc1ccc(C(SC[C@H](N)C(=O)O)(c2ccccc2)c2ccccc2)cc1`, the IC50 in series [3] turned out to be 39.7 µM. Further, in series [1], the inhibition at 100 µM was determined as 60%. With `CCCOc1ccc(C(SC(C)(C)[C@H](N)C(=O)O)(c2ccccc2)c2ccccc2)cc1`, the inhibition entry in series [1] (Hepatitis C virus subtype 1b) is “inactive”. With `CCCOc1ccc(C(SC[C@H](N)C(=O)O)(c2ccccc2)c2ccccc2)cc1`, the inhibition at 100 µM in series [1] is 14%. As for `N[C@@H](CSC(c1ccccc1)(c1ccccc1)c1ccc(C(=O)O)cc1)C(=O)O`, the inhibition at 100 µM in series [1] was 30.9%. On the same count and under the same terms, in the case of `CCCC(SC[C@H](N)C(=O)O)(c1ccccc1)c1ccccc1` it was 19.1%; in that of `CCCCCCc1ccc(C(SC[C@H](N)C(=O)O)(c2ccccc2)c2ccccc2)cc1`, 16.1%; in that of `Cc1ccc(C(SC[C@H](N)C(=O)O)(c2ccccc2)c2ccccc2)cc1`, 23.1%. For the compound `CCC(CC)C(SC[C@H](N)C(=O)O)(c1ccccc1)c1ccccc1`, in series [1], the inhibition at 100 µM amounted to 33.1%.

As for `CC(C)(SC(c1ccccc1)(c1ccccc1)c1ccccc1)[C@@H](N)C(=O)O`, the IC50 in series [3] worked out at 22.3 µM. Moreover, the inhibition at 100 µM in series [1] was found to be 82.8%; in series [4], 89.5%; in series [5], 85.4%. Also, the values for the viability at 42 h, 100 µM in series [6] and in series [7] were 72.6% and 100%, respectively. Consider `N[C@@H](CSC(c1ccccc1)(c1ccccc1)c1ccc(Br)cc1)C(=O)O`, for which the inhibition at 100 µM in series [1] amounted to 20.2%. Still for that read-out and setting: the result for `CC(C)C(SC[C@H](N)C(=O)O)(c1ccccc1)c1ccccc1` reads 22.5%; that for `CSc1ccc(C(SC[C@H](N)C(=O)O)(c2ccccc2)c2ccccc2)cc1`, 44.3%; that for `CSc1ccc(C(SCCN)(c2ccccc2)c2ccccc2)cc1`, 24%. Turning to `Cc1ccc(C(SCCN)(c2ccccc2)c2ccccc2)cc1`, the inhibition at 100 µM in series [1] was found to be 31.7%.

As to `N[C@@H](CSC(c1ccccc1)(c1ccccc1)c1ccc(C(F)(F)F)cc1)C(=O)O`, the inhibition at 100 µM in series [1] was 43.5%. Still for that read-out and setting: the result for `NCCSC(c1ccccc1)(c1ccccc1)c1ccc(-c2ccccc2)cc1` reads 36%; that for `CC(C)(C)c1ccc(C(SC[C@H](N)C(=O)O)(c2ccccc2)c2ccccc2)cc1`, 22.6%. On to `CC(C)c1ccc(C(SC[C@H](N)C(=O)O)(c2ccccc2)c2ccccc2)cc1`, for which the inhibition at 100 µM in series [1] came out at 31.2%.

Regarding `CN(C)[C@@H](CSC(c1ccccc1)(c1ccccc1)c1ccccc1)C(=O)O`, in series [1], the inhibition at 100 µM was found to be 17.2%.

Regarding `CC(C)(SC(c1ccccc1)(c1ccccc1)c1ccccc1)[C@H](N)C(=O)O`, the half-maximal inhibitory concentration (IC50) in series [3] came to 24.6 µM. For the same compound, the inhibition at 100 µM in series [1] came to 76.7%; in series [4], 91.2%; in series [5], 84.3%. The figures for the viability at 42 h, 100 µM in series [6] and in series [7] were 74.1% and 100%, respectively.

As to `CCC(C)C(SC[C@H](N)C(=O)O)(c1ccccc1)c1ccccc1` (stereo partly drawn), the inhibition at 100 µM in series [1] turned out to be 34%.
